Test [1] deals with CCRF-CEM. In words: Inhibitory concentration required to inhibit human T-lymphocyte (CEM) cell line by 50%. The class given is functional, cell-based.
Test [2] deals with FM3A. As to the kind of experiment: Inhibitory concentration required to inhibit mammary carcinoma (FM3A) cell line by 50%. The class given is functional, cell-based. To be noted: Mus musculus.
In test [3] the test system is HBL. In words: Inhibitory concentration required to inhibit melanoma (HBL) cells by 50%. The note with it: Homo sapiens. The test is classed as functional, cell-based. An outline of the steps: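 Monolayer culture in D-MEM or RPMI 1640 plus 10% FBS, 37 °C, 5% CO2. MTT assay at 570 nm, expressed as % growth. IC50 graphically fitted by hand; four parallel samples, three experiments.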

Test [4] concerns HT-29. As to the kind of experiment: Inhibitory concentration required to inhibit human colon carcinoma (HT-29) cells by 50%. The class given is functional, cell-based. A digest of the protocol: (§1)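 Monolayer cells in D-MEM or RPMI 1640 with 10% FBS, 37 °C, 5% CO2, seeded at 3 × 10⁴/mL. MTT read-out at 570 nm as % growth. IC50 by manual graphical fitting; mean ± SD, four parallel samples, three experiments.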

Test [5] concerns HeLa. As to the kind of experiment: Inhibitory concentration required to inhibit cervical carcinoma (HeLa) cells by 50%. The test is classed as functional, cell-based. The note with it: Homo sapiens. An outline of the steps:
as §1

For test [6], the system named is HEp-2. As to the kind of experiment: Inhibitory concentration required to inhibit laryngeal carcinoma (Hep2) cells by 50%. The test is classed as functional, cell-based. To be noted: Homo sapiens. A digest of the protocol: as §1
The test system of test [7] is L1210. In words: Inhibitory concentration required to inhibit murine leukemia (L1210) cell line by 50%. The note with it: Mus musculus. The class given is functional, cell-based.
Test [8] is described as follows: Inhibitory concentration required to inhibit pancreatic carcinoma (MiaPaCa2) cells by 50%. The test is classed as functional, Homo sapiens. A digest of the protocol:
as §1

Test [9] relates to MOLT-4. As to the kind of experiment: Inhibitory concentration required to inhibit human T-lymphocyte (Molt4/C8) cell line by 50%. The class given is functional, cell-based.
Test [10] has as its system SW-620. In words: Inhibitory concentration required to inhibit human colon carcinoma (SW620) cells by 50%. The class given is functional, cell-based. A digest of the protocol: (§2)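 Cells grown as monolayers in D-MEM or RPMI 1640 with 10% FBS at 37 °C, 5% CO2, plated at 5 × 10⁴/mL. Viable cells by MTT absorbance at 570 nm. IC50 from manual graphical fit; mean ± SD of four parallel samples in three experiments.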

Test [11] has as its system WI-38. As to the kind of experiment: Inhibitory concentration required to inhibit diploid fibroblasts (WI38) by 50%. The test is classed as functional, cell-based. The note with it: Homo sapiens. A digest of the protocol:
as §2

Test [12] relates to FM3A (Mus musculus). As to the kind of experiment: Inhibitory concentration required to inhibit mammary carcinoma (FM3A) cell line by 50%.

Each structure is given as a SMILES string. Where only a bound is given, the exact number is not on record here.

Regarding `CC(=O)OC(C)Cn1cnc2c(Cl)nc(I)nc21` (stereo not given), the IC50 (usually the concentration that gives 50% inhibition) in test [1] is 15.9 µM; in [2] it was 47 µM; in test [3], 5.25 µM; in test [4], 6.42 µM; in test [5] it was 5.13 µM; in [6], 6.31 µM. Further, the IC50 in test [7] came out at 13 µM; in [8], 14.5 µM; in test [9] it was 12.3 µM; in test [10], 3.55 µM; in test [11], 14.1 µM.

For `CC(O)Cn1cnc2c(Cl)nc(I)nc21` (stereo not given), the IC50 was more than 500 µM in [1]; 479 µM in [2]; more than 500 µM in [3]; more than 500 µM in test [4]; more than 500 µM in [5]; more than 500 µM in test [6]. Besides, the IC50 in [7], in test [8], in test [9], in [10] and in test [11] was more than 500 µM each time.

Regarding `OCCOCn1cnc2c(S)nc(F)nc21`, the IC50 in test [1] was 117 µM; in test [2], 155 µM; in test [3], more than 500 µM; in test [4], more than 500 µM; in test [5], more than 500 µM; in test [6], more than 500 µM. For the same molecule, the IC50 is 170 µM in test [7]; more than 500 µM in [8]; 164 µM in test [9]; more than 500 µM in test [10]; more than 500 µM in test [11].

In the case of `CC(=O)OC(C)Cn1cnc2c(S)nc(F)nc21` (stereo not given), the IC50 in test [1] was more than 500 µM; in test [2] it was 368 µM; in test [3] it was more than 500 µM; in [4], more than 500 µM; in test [5] it was more than 500 µM; in test [6], 200 µM. Also, the IC50 in [7] was 226 µM; in test [8], more than 500 µM; in [9], more than 500 µM; in test [10], more than 500 µM; in test [11] it was more than 500 µM.

Take `CC(=O)OC(C)Cn1cnc2c(N)nc(I)nc21` (stereo not given): the IC50 in [1] is 381 µM; in test [2], 462 µM; in test [3], more than 500 µM; in test [4] it was more than 500 µM; in [5], more than 500 µM; in test [6] it was more than 500 µM. The IC50 in test [7] was 421 µM; in test [8], more than 500 µM; in [9], 436 µM; in test [10], more than 500 µM; in [11], more than 500 µM.

In the case of `CC(O)Cn1cnc2c(N)nc(I)nc21` (stereo not given), the IC50 was 465 µM in [1]; 452 µM in [2]; more than 500 µM in test [3]; more than 500 µM in [4]; more than 500 µM in [5]; more than 500 µM in test [6]. Further, the IC50 in [7] was 490 µM; in test [8] it was more than 500 µM; in test [9] it was more than 500 µM; in test [10] it was more than 500 µM; in test [11], more than 500 µM.

As for `Nc1nc(I)nc2c1ncn2COCCO`, the IC50 in test [1], in [2], in [3], in [4], in test [5] and in test [6] was more than 500 µM in each case. Also, the IC50 in [7], in [8], in [9], in test [10] and in [11] was more than 500 µM in each case.

With `CC(=O)OC(C)Cn1cnc2c(Cl)nc(N)nc21` (stereo not given), the IC50 in test [1], in test [2], in [3], in [4], in test [5] and in [6] was more than 500 µM throughout. The IC50 in test [7], in test [8], in test [9], in [10] and in [11] was more than 500 µM throughout.

In the case of `CC(=O)OC(C)Cn1cnc2c(S)nc(N)nc21` (stereo not given), the IC50 in [1] is 381 µM; in [2], 366 µM; in test [3], 630 µM; in [4] it was more than 500 µM; in test [5], 89 µM; in test [6] it was 10 µM. The IC50 in test [7] came out at 128 µM; in [8], 25 µM; in test [9], 370 µM; in test [10], 0.16 µM; in test [11] it was 0.4 µM.

As for `CC(=O)OCCOCn1cnc2c(S)nc(N)nc21`, the IC50 in test [1] is 7.5 µM; in [2] it was 2 µM; in test [3], 15.8 µM; in test [4] it was more than 500 µM; in [5] it was 5 µM; in test [6] it was 4.9 µM. Besides, the IC50 in [7] is 3.2 µM; in [8], more than 500 µM; in [9], 8.9 µM; in test [10], 4.2 µM; in test [11], more than 500 µM.

Regarding `COc1nc(I)nc2c1ncn2COCCO`, the IC50 in [1], in test [2], in test [3], in test [4], in test [5] and in test [6] was more than 500 µM throughout. For the same molecule, the IC50 in test [7], in test [8], in [9], in test [10] and in test [11] was more than 500 µM in each case.

As for `CC(O)Cn1cnc2c(F)nc(N)nc21` (stereo not given), the IC50 in test [1] is more than 500 µM; in [3] it was 25 µM; in test [4], more than 500 µM; in [5], 63 µM; in test [7], more than 500 µM; in test [8] it was more than 500 µM. The IC50 in test [9], in [10], in test [11] and in [12] was more than 500 µM each time.

For `CC(=O)OCCOCn1cnc2c(S)nc(F)nc21`, the IC50 in test [1] was 37 µM; in [2], 136 µM; in [3], more than 500 µM; in [4], more than 500 µM; in [5], more than 500 µM; in [6] it was more than 500 µM. The IC50 in test [7] is 40 µM; in test [8] it was more than 500 µM; in test [9], 35 µM; in [10], more than 500 µM; in test [11], more than 500 µM.

Take `CC(=O)OC(C)Cn1cnc2c(Cl)nc(F)nc21` (stereo not given): the IC50 in test [1] amounted to 44 µM; in test [2], 93 µM; in test [3], 44.7 µM; in test [4] it was 75.9 µM; in [5] it was 50 µM; in test [6], 10 µM. In addition, the IC50 was determined as 37 µM in test [7]; 93.3 µM in test [8]; 41 µM in test [9]; 8.9 µM in test [10]; 100 µM in test [11].

Consider `CC(O)Cn1cnc2c(S)nc(F)nc21` (stereo not given), for which the IC50 in test [1], in test [2], in test [3], in test [4], in [5] and in test [6] was more than 500 µM in each case. Besides, the IC50 in test [7], in test [8], in [9], in [10] and in test [11] was more than 500 µM throughout.

Take `CC(=O)OCCOCn1cnc2c(Cl)nc(I)nc21`: the IC50 in test [1] is 11 µM; in test [2], 34 µM; in test [3] it was 19.9 µM; in test [4] it was more than 500 µM; in [5], 398 µM; in test [6] it was 56.2 µM. Moreover, the IC50 in [7] was 8.6 µM; in test [8] it was more than 500 µM; in [9] it was 9.4 µM; in [10], 15.8 µM; in [11], 63.1 µM.

Values taken from ChEMBL document CHEMBL1145945, “Synthesis and biological evaluation of iodinated and fluorinated 9-(2-hydroxypropyl) and 9-(2-hydroxyethoxy)methyl purine nucleoside analogues” (J Med Chem, 2003).
